Source: ChEMBL document CHEMBL4304791, “DABMA: A Derivative of ABMA with Improved Broad-Spectrum Inhibitory Activity of Toxins and Viruses” (ACS Med Chem Lett, 2019)
Active and inactive are the calls of the source. The rule behind the calls is not given here.

Legend:
L929 = experiment: Cytoprotective activity in Pseudomonas aeruginosa exotoxin induced toxicity in mouse L929 cells assessed as protection factor after 18 hrs by liquid scintillation analysis relative to untreated control; format: functional
Outline: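 L929 cells were intoxicated with increasing doses of Pseudomonas exotoxin A for 18 h with compound (30 μM) or DMSO present. Protein synthesis was measured; duplicate wells, mean ± SD, one representative experiment (n = 3).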

Vero [1] = experiment: Inhibition of TcsL-induced cytotoxicity against African green monkey Vero cells assessed as reversal of toxin-induced cell rounding at 30 uM in presence of TcsL after 16 hrs by inverted microscopic analysis relative to ABMA; format: functional, Chlorocebus sabaeus
Outline: (§1)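 Vero cells were given compound (30 μM) or DMSO, then increasing doses of TcdB for 4 h or TcsL for 16 h. Cell rounding was imaged by inverted microscope. Rounded cells were counted and normalised to total Hoechst-counterstained cells (>100 cells per treatment).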

A549 [2] = experiment: Cytoprotection activity against diphtheria toxin-induced cytotoxicity against human A549 cells assessed as effect on protein synthesis incubated for 20 hrs followed by replacement of [14c]-Leucine containing medium and measured after 4 hrs by liquid scintillation analysis; format: functional, cell-based
Outline: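 A549 cells were incubated with compound and then challenged with increasing DT concentrations. DT cytotoxicity was read as protein synthesis inhibition. Data are mean of duplicate wells ± SD from one representative experiment (n = 3).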

[3] = Cytotoxicity against human A549 cells assessed as reduction in cell viability incubated for 24 hrs by Alamar blue assay; format: cell-based
Outline: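 A549 cytotoxicity by Alamar Blue viability assay; duplicate wells, mean ± SD, one representative experiment (n = 3).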

A549 [4] = experiment: Inhibition of diphtheria induced toxicity in human A549 cells assessed as protection factor at 15 uM incubated for 20 hrs followed by replacement of [14c]-Leucine containing medium and measured after 4 hrs by liquid scintillation analysis relative to untreated control; format: functional
Outline: (§2)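 A549 cells were incubated with Baf A1 (0.15 nM), DABMA (15 μM), both, or DMSO vehicle before DT was added, with the compounds kept present throughout. Toxin protection was read as protein synthesis and expressed as protection factor.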

A549 [5] = experiment: Inhibition of colony formation in human A549 cells assessed as reduction in colony forming unit at 30 to 60 uM incubated for 16 hrs followed by fresh medium supplementation and measured after 7 days by crystal violet-staining based assay; format: cell-based; conditions: a549, 16 h
Outline: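 Colony-forming assay of A549 cells with compound at 30 or 60 μM, DMSO vehicle, and paclitaxel (5 μM) as positive control; n = 2.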

HUVEC = experiment: Cytoprotection activity in HUVEC assessed as inhibition of diphtheria induced toxicity by measuring protein synthesis at 15 to 60 uM incubated for 20 hrs followed by replacement of [14c]-Leucine containing medium and measured after 4 hrs by liquid scintillation analysis; format: functional, cell-based; conditions: Homo sapiens
A-431 = experiment: Cytoprotection activity in human A431 cells assessed as inhibition of diphtheria induced toxicity incubated for 20 hrs followed by replacement of [14c]-Leucine containing medium and measured after 4 hrs by liquid scintillation analysis; format: functional, cell-based
DLD-1 = experiment: Cytoprotection activity in human DLD1 cells assessed as inhibition of diphtheria induced toxicity incubated for 20 hrs followed by replacement of [14c]-Leucine containing medium and measured after 4 hrs by liquid scintillation analysis; format: functional, cell-based
A549 [6] = experiment: Induction of lysosomal activation in human A549 cells at 30 uM incubated for 2 hrs by LysoTracker Red staining based confocal microscopic analysis; format: functional, cell-based
Outline: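 A549 cells were pretreated 2 h with compound (30 or 60 μM) or DMSO, then stained with LysoTracker Deep Red (50 nM, 30 min) plus Hoechst. Intensity was read from 3 × 3 fields per well (10,000 cells/well) by imaging reader; mean ± SEM, n = 4; confocal images.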

Vero [7] = experiment: Inhibition of TcsL-induced cytotoxicity against African green monkey Vero cells assessed as reversal of toxin-induced cell rounding at 30 uM in presence of TcsL after 16 hrs by inverted microscopic analysis; format: functional, cell-based; conditions: Chlorocebus sabaeus; outline: as §1
Vero [8] = experiment: Inhibition of TcdB-induced cytotoxicity against African green monkey Vero cells assessed as reversal of toxin-induced cell rounding after 4 hrs by inverted microscopic analysis; format: functional, cell-based; conditions: Chlorocebus sabaeus; outline: as §1
Vero [9] = experiment: Inhibition of TcsL-induced cytotoxicity against African green monkey Vero cells assessed as reversal of toxin-induced cell rounding after 16 hrs by inverted microscopic analysis; format: functional, cell-based; conditions: Chlorocebus sabaeus; outline: as §1
Lyssavirus rabies = experiment: Antiviral activity against RABV infected in BSR cells preincubated for 4 hrs followed by viral infection and further incubated with compounds for 24 hrs by immunostaining-based assay; format: functional, organism-based
Outline: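 BSR cells were pretreated 4 h with compound, then infected with RABV (MOI = 14) for 1 h. Cells were washed and kept with compound for 24 h, then fixed and immunostained for the RABV ribonucleocapsid (RNP). Nuclei and RNP images from 15 fields per well (>10,000 cells) were used to calculate percent inhibition.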

Zaire ebolavirus [10] = experiment: Antiviral activity against Zaire EBOV-Mayinga expressing GFP infected in human HeLa cells preincubated for 1 hr followed by viral infection after 24 hrs by DAPI-staining based fluorescence assay; format: functional, organism-based; conditions: Zaire, 1976, HeLa
[11] = Cytotoxicity against human HeLa cells assessed as reduction in cell viability incubated for 20 hrs by Alamar blue assay; format: cell-based
A549 [12] = experiment: Inhibition of diphtheria induced toxicity in human A549 cells assessed as protection fold at 30 uM incubated for 20 hrs followed by replacement of [14c]-Leucine containing medium and measured after 4 hrs by liquid scintillation analysis relative to ABMA; format: functional
Outline: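 Single-concentration screen: 30 μM compound on A549 cells with increasing DT concentrations, read as protein synthesis inhibition. Protection fold was calculated with ABMA as the positive control.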

Zaire ebolavirus [13] = experiment: Potency index, ratio of ABMA EC50 to compound EC50 for antiviral activity against Zaire Ebola virus -Mayinga expressing GFP infected in human HeLa cells; format: functional, 1976
A549 [14] = experiment: Induction of morphological changes in human A549 cells assessed as change in golgi apparatus at 30 uM incubated for 24 hrs by cyto-painter dye based inverted microscopic method; format: functional, cell-based
A549 [15] = experiment: Induction of morphological changes in human A549 cells assessed as change in endoplasmic reticulum at 30 uM incubated for 24 hrs by cyto-painter dye based inverted microscopic method; format: functional, cell-based
Vero [16] = experiment: Selectivity index, ratio of CC50 for cytotoxicity against African green monkey Vero cells to EC50 for cytoprotective activity in TcsL-induced cytotoxicity in African green monkey Vero cells; set-up: species or system Chlorocebus sabaeus
Vero [17] = experiment: Selectivity index, ratio of CC50 for cytotoxicity against African green monkey Vero cells to EC50 for cytoprotective activity in TcdB-induced cytotoxicity in African green monkey Vero cells; set-up: species or system Chlorocebus sabaeus
[18] = Selectivity index, ratio of CC50 for cytotoxicity against mouse L929 cells to EC50 for cytoprotective activity in Pseudomonas aeruginosa exotoxin-induced cytotoxicity in mouse L929 cells; format: toxicity, cell-based; conditions: read-out: Ratio CC50/EC50
HeLa = experiment: Cytotoxicity against human HeLa cells assessed as reduction in cell viability at >100 uM incubated for 20 hrs by Alamar blue assay; format: cell-based
A549 [19] = experiment: Inhibition of diphtheria induced toxicity in human A549 cells assessed as protection factor at 15 uM incubated for 20 hrs in presence of bafilomycin A1 followed by replacement of [14c]-Leucine containing medium and measured after 4 hrs by liquid scintillation analysis relative to untreated control; format: functional; outline: as §2
A549 [20] = experiment: Cytotoxicity against human A549 cells assessed as reduction in cell viability at 15 uM incubated for 20 hrs in presence of bafilomycin A1; format: cell-based; conditions: a549, 20 h

Compound: COc1ccc(Br)cc1CNC12CC3CC(C)(CC(C)(C3)C1)C2
- fold change (FC) (L929): 4.8
- fold change (FC) (Vero [1]): 5.6
- EC50 (A549 [2]): 25.7 µM
- CC50 at 24 h [3]: 120 µM
- fold change (FC) (A549 [4]): 6.3
- Activity (A549 [5]): Non-Toxic
- Activity (HUVEC): Active
- Activity (A-431): Active
- Activity (DLD-1): Active
- Activity (A549 [6]): Active
- inhibition (Vero [7]): Active
- EC50 (Vero [8]): 38.6 µM
- EC50 (Vero [9]): 15.8 µM
- inhibition (Lyssavirus rabies): Active
- EC50 (Zaire ebolavirus [10]): 0.908 µM
- CC50 at 20 h [11]: 117 µM
- fold change (FC) (A549 [12]): 18.5
- Ratio EC50 (Zaire ebolavirus [13]): 6.6
- Activity (A549 [14]): inactive
- Activity (A549 [15]): inactive
- Ratio CC50/EC50 (Vero [16]): 7.38
- Ratio CC50/EC50 (Vero [17]): 6.34
- selectivity ratio [18]: 4.35
- Activity (HeLa): Toxic
- fold change (FC) (A549 [19]): 300
- Activity (A549 [20]): Non-Toxic
